In paper PMC9322450 (Angewandte Chemie (International ed. in English), 2022):

Tests used:
[1] = assay type: in vitro ADME, mouse
In short: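 Mouse epidermis punches (C57BL/6-type, ≈6 mm diameter, 1 mm thick) incubated with test compound at 4.85 μM in PBS for 24 h. Supernatant sampled over time, diluted 100-fold, added to a group-I S. aureus agr YFP reporter strain making native AIP. Fluorescence normalized to vehicle (100%) and media (0%) controls, n=3 independent experiments; remaining active compound estimated from an earlier dose-response curve.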

[2] = system: S. aureus; experiment: murine open-wound model of S. aureus infection; assay type: in vivo, mouse; conditions: even at relatively high concentrations (e.g. 10 μM)

AIP-III D4A
loss of active compound ([1]; after 24 h with mouse tissue in PBS, start 4.85 μM): ~ 95% | loss of inhibitory activity in the absence of mouse tissue ([1]; control without tissue, 24 hr): no loss of inhibitory activity | loss of activity with heat-treated tissue ([1]; tissue sample heat treated at 80 °C for 15 min before addition of compound): loss of activity could be prevented | benefit on wound healing [2]: only a limited benefit on wound healing
